In ChEMBL document CHEMBL1126072, “Hydantoin bioisosteres. In vivo active spiro hydroxy acetic acid aldose reductase inhibitors” (J Med Chem, 1992):

Experiments:
Rattus norvegicus [1] = experiment: Nerve concentration at 3h after the last dose of 25 mg/kg for 5 days.; assay type: functional
Rattus norvegicus [2] = experiment: Effective dose was tested against the inhibition of sorbitol accumulation in sciatic nerves from streptozotocin-diabetic rats dosed at 3*25 mg/kg over 27h.; assay type: functional; details: Sciatic nerve
Rattus norvegicus [3] = experiment: Plasma concentration at 3h after the last dose of 25 mg/kg for 5 days.; assay type: functional
[4] = target: T1, Aldo-keto reductase family 1 member B1 (Homo sapiens, UniProt P15121); experiment: (§1) ARI(aldose reductase inhibitor) enantiospecificity against human placental aldose reductase.
[5] = target: T1, Aldo-keto reductase family 1 member B1; experiment: Inhibitory activity against human placental aldose reductase
[6] = target: T1, Aldo-keto reductase family 1 member B1; experiment: Compound was tested in vitro for its inhibitory activity against human placental aldose reductase
Rattus norvegicus [7] = experiment: In vivo inhibition of sorbitol accumulation in sciatic nerves from streptozotocin-diabetic rats dosed at 1*25 mg/kg over 5 days.; assay type: functional, Sciatic nerve
Rattus norvegicus [8] = experiment: In vivo inhibition of sorbitol accumulation in sciatic nerves from streptozotocin-diabetic rats dosed at 3*25 mg/kg over 27h.; assay type: functional, Sciatic nerve
Rattus norvegicus [9] = experiment: Inhibition of sorbitol accumulation in sciatic nerves from streptozotocin-diabetic rats dosed at 3*25 mg/kg over 27h.; assay type: functional, Sciatic nerve
[10] = target: T1, Aldo-keto reductase family 1 member B1; experiment: as §1; remark: listed apart in the source
Procedure, shortened: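 Partially purified human placental enzyme (buffer homogenate, 33000g spin, pooled peak fractions, frozen). Rate of NADPH oxidation read at 340 nm, 25 °C, 12 min, in 50 mM phosphate pH 7.1 with 0.4 M NH4SO4, 0.067 mM NADPH, 1.0 mM dl-glyceraldehyde; enzyme at 4 milliunits. Molar IC50 ± SD over n experiments, from log-linear fit with common slope.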

Rattus norvegicus [11] = experiment: Inhibition of sorbitol accumulation in sciatic nerves from streptozotocin-diabetic rats dosed at 3*100 mg/kg over 27h.; assay type: functional, Sciatic nerve
Procedure, shortened: (§2)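 Male Sprague-Dawley rats (180–220 g, 42–54 days) made diabetic with streptozotocin 85 mg/kg at 0 h. Oral gavage at 4, 7 and 24 h, dose quoted per time point. Sciatic nerve sorbitol measured with sorbitol dehydrogenase/NAD in pH 9.4 glycine. Mean (±SEM) percent inhibition against untreated diabetic controls, Student's t test on absolute sorbitol.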

Rattus norvegicus [12] = experiment: In vivo inhibition of sorbitol accumulation in sciatic nerves from streptozotocin-diabetic rats given three doses over 27 h. at a dose of 2.5 mg/kg; assay type: functional; details: Sciatic nerve; procedure, shortened: as §2
Rattus norvegicus [13] = experiment: In vivo inhibition of sorbitol accumulation in sciatic nerves from streptozotocin-diabetic rats dosed over 5 days. at a dose of 5 mg/kg; assay type: functional; details: Sciatic nerve, 120 h
Procedure, shortened: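 Rats made diabetic with iv streptozotocin 85 mg/kg. From day 7, oral gavage once daily for 5 days. Animals killed 3 h after the last dose. Sorbitol in neutralized perchloric acid extracts of 25-mg sciatic nerve portions measured with sheep liver sorbitol dehydrogenase and NAD in pH 9.4 glycine. Percent inhibition against diabetic controls.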

Rattus norvegicus [14] = experiment: In vivo inhibition of sorbitol accumulation in sciatic nerves from streptozotocin-diabetic rats dosed over 27 h. at a dose of 5 mg/kg; assay type: functional; details: Sciatic nerve
Rattus norvegicus [15] = experiment: In vivo inhibition of sorbitol accumulation in sciatic nerves from streptozotocin-diabetic rats dosed over 27 h. at a dose of 25 mg/kg; assay type: functional; details: Sciatic nerve
Rattus norvegicus [16] = experiment: In vivo inhibition of sorbitol accumulation in sciatic nerves from streptozotocin-diabetic rats given one dose per day over 5 days at a dose of 25 mg/kg
Rattus norvegicus [17] = experiment: In vivo inhibition of sorbitol accumulation in sciatic nerves from streptozotocin-diabetic rats dosed over 5 days. at a dose of 2.5 mg/kg; assay type: functional; details: Sciatic nerve, 120 h
Rattus norvegicus [18] = experiment: In vivo inhibition of sorbitol accumulation in sciatic nerves from streptozotocin-diabetic rats dosed over 27 h. at a dose of 10 mg/kg; assay type: functional; details: Sciatic nerve
Rattus norvegicus [19] = experiment: In vivo inhibition of sorbitol accumulation in sciatic nerves from streptozotocin-diabetic rats dosed over 5 days. at a dose of 10 mg/kg; assay type: functional; details: Sciatic nerve, 120 h
Rattus norvegicus [20] = species on record: Rattus norvegicus; experiment: animal or person; details: Sciatic nerve, 120 h, read-out: Inhibition
Rattus norvegicus [21] = species on record: Rattus norvegicus; experiment: animal or person; details: Sciatic nerve, 27 h, read-out: Inhibition
Rattus norvegicus [22] = experiment: In vivo inhibition of sorbitol accumulation in sciatic nerves from streptozotocin-diabetic rats dosed over 5 days. at a dose of 25 mg/kg; assay type: functional; details: Sciatic nerve, 120 h
Rattus norvegicus [23] = experiment: Inhibition of sorbitol accumulation in sciatic nerves from streptozotocin-diabetic rats dosed at 3*50 mg/kg over 27h.; assay type: functional, Sciatic nerve; procedure, shortened: as §2

Row | Compound | IC50 [5] | IC50 [6] | ED50 (Rattus norvegicus [2]) | Tissue levels (Rattus norvegicus [3]) | Inhibition (Rattus norvegicus [7]) | Inhibition (Rattus norvegicus [8]) | Inhibition (Rattus norvegicus [9]) | Inhibition (Rattus norvegicus [11]) | inhibition in vivo at 5 mg/kg (Rattus norvegicus [14]) | inhibition in vivo at 25 mg/kg (Rattus norvegicus [15]) | inhibition in vivo at 2.5 mg/kg (Rattus norvegicus [17]) | inhibition in vivo at 10 mg/kg (Rattus norvegicus [18]) | inhibition in vivo at 10 mg/kg (Rattus norvegicus [19]) | also measured
1 | C[C@@H]1C[C@@](O)(CC(=O)O)c2cc(Cl)c(Cl)cc2O1 (stereo in doubt; 18) | 180 nM | 140 nM | 8.06 mg/kg | 19.7 µg/mL | 39% | 53% | 91% |  |  |  |  |  |  | Tissue levels (Rattus norvegicus [1]): 6.01 µg/mL; IC50 [10]: 156 nM
2 | O=C(O)C[C@]1(O)CCOc2ccc(F)cc21 | 600 nM |  | 71.4 mg/kg |  |  |  |  | 61% |  |  |  |  |  | 
3 | CC1(C)C[C@@](O)(CC(=O)O)c2cc(F)ccc2O1 | 3460 nM |  | 83.2 mg/kg |  |  |  |  | 56% |  |  |  |  |  | 
4 | C[C@@H]1C[C@@](O)(CC(=O)O)c2cc(F)c(Cl)cc2O1 (stereo in doubt; 60) |  |  |  |  |  |  |  |  | 61% | 98% | 19% | 88% | 69% | inhibition in vivo at 5 mg/kg (Rattus norvegicus [20]): 52%; IC50 [4]: 45.5 nM; inhibition in vivo at 2.5 mg/kg (Rattus norvegicus [21]): 39%; inhibition in vivo at 25 mg/kg (Rattus norvegicus [22]): 97%
5 | O=C(O)Cc1nn(Cc2ccc(Br)cc2F)c(=O)c2ccccc12 [PONALRESTAT] |  |  |  |  |  |  |  |  | 57% | 85% | 0% | 81% | 81% | inhibition in vivo at 2.5 mg/kg (Rattus norvegicus [12]): 12%; inhibition in vivo at 5 mg/kg (Rattus norvegicus [13]): 60%; inhibition in vivo at 25 mg/kg (Rattus norvegicus [22]): 88%

Continued by falling IC50 [5], values first:

Row | IC50 [5] | IC50 [6] | Compound | ED50 (Rattus norvegicus [2]) | Tissue levels (Rattus norvegicus [3]) | Inhibition (Rattus norvegicus [7]) | Inhibition (Rattus norvegicus [8]) | Inhibition (Rattus norvegicus [9]) | Inhibition (Rattus norvegicus [11]) | inhibition in vivo at 5 mg/kg (Rattus norvegicus [14]) | inhibition in vivo at 25 mg/kg (Rattus norvegicus [15]) | inhibition in vivo at 2.5 mg/kg (Rattus norvegicus [17]) | inhibition in vivo at 10 mg/kg (Rattus norvegicus [18]) | inhibition in vivo at 10 mg/kg (Rattus norvegicus [19]) | also measured
6 | 200 nM | 310 nM | C[C@@H]1C[C@@](O)(CC(=O)O)c2cc(F)ccc2O1 | 23 mg/kg | <0.5 µg/mL | 13% | 22% | 56% | 92% |  |  |  |  |  | Inhibition (Rattus norvegicus [23]): 81%
7 | 60 nM | 12 nM | C[C@@H]1C[C@@](O)(CC(=O)O)c2cc(F)c(Cl)cc2O1 (stereo in doubt; 23) | 5.1 mg/kg | 14.2 µg/mL | 55% | 72% | 76% |  |  |  |  |  |  | Tissue levels (Rattus norvegicus [1]): 1.85 µg/mL; IC50 [4]: 49.3 nM
8 | 50.9 nM |  | C[C@@H]1C[C@@](O)(CC(=O)O)c2cc(Cl)c(Cl)cc2O1 (stereo in doubt; 58) |  |  |  |  |  |  | 60% | 89% | 31% | 70% | 68% | inhibition in vivo at 2.5 mg/kg (Rattus norvegicus [12]): 49%; inhibition in vivo at 5 mg/kg (Rattus norvegicus [13]): 34%; Inhibition (Rattus norvegicus [16]): 78%
